Results reported in publication PMC10849882 (The Journal of Cell Biology, 2024).

What was measured:
[1] = biological target: IMPDH1(546)-Y12A (Homo sapiens, UniProt P20839, Y12A); assay: IMPDH1 activity assay, GTP inhibition; type: biochemical
Summary of the method: (§1)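 Enzyme at 1 µM in pH 7.0 HEPES/KCl/DTT activity buffer, preincubated 30 min at 20°C with 1 mM ATP, 1 mM IMP, 1 mM MgCl2 and graded GTP. Reaction started with 300 µM NAD+. NADH followed at 340 nm (25°C, per minute, 15 min) against a standard curve. Specific activity from the 2–7 min slope; three measurements per point. IC50 and Hill coefficient from a least-squares four-parameter fit, 90% confidence intervals.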

[2] = biological target: IMPDH1(595)-S477D (Homo sapiens, UniProt P20839, S477D); assay: IMPDH1 activity assay, GTP inhibition; type: biochemical
Chain of IMPDH1(595)-S477D (P20839 1-509 S477D): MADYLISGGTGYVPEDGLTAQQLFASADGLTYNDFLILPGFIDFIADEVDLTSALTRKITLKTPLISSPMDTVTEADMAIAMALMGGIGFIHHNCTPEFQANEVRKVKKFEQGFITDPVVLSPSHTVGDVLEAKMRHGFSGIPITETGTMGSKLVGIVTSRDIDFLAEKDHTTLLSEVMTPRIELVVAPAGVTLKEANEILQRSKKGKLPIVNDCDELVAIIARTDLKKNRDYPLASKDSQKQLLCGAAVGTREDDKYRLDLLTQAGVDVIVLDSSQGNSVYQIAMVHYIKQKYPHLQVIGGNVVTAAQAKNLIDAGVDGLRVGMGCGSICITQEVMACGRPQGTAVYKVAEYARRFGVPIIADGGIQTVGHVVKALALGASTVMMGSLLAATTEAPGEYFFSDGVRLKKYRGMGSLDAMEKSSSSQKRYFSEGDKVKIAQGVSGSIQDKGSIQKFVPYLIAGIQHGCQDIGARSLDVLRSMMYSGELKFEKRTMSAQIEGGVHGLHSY
Summary of the method: (§2)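 Recombinant human retinal-variant enzyme (E. coli BL21(DE3), 6xHis-SUMO tag removed by ULP1, gel filtration). Enzyme diluted ≥100-fold to 1 µM in pH 7.0 HEPES/KCl/DTT buffer. Preincubated 30 min at 20°C with 1 mM ATP, 1 mM IMP, 1 mM MgCl2 and varying GTP. Started with 300 µM NAD+. NADH read at A340, 25°C, each minute for 15 min. Rate from a 2–7 min slope. Triplicate; four-parameter variable-slope fit with 90% CI.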

[3] = biological target: IMPDH1(595)-Y12A (Homo sapiens, UniProt P20839, Y12A); assay: IMPDH1 activity assay, GTP inhibition; type: biochemical
Chain of IMPDH1(595)-Y12A (P20839 1-509 Y12A): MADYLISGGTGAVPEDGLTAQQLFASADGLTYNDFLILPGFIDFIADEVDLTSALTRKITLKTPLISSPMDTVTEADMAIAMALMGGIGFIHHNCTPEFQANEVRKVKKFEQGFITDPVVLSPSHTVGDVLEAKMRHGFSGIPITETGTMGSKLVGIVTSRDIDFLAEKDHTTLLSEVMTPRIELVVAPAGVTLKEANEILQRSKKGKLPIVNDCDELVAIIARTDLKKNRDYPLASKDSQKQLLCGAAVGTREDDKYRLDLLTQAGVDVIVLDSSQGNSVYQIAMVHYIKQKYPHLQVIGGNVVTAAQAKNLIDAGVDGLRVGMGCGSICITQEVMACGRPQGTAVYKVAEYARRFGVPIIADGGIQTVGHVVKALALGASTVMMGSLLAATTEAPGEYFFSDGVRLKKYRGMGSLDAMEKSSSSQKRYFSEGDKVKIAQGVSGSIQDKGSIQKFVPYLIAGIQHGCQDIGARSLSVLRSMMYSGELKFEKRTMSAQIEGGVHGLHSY
Summary of the method: as §1

[4] = biological target: IMPDH1(595)-WT (Homo sapiens, UniProt P20839); assay: IMPDH1 activity assay, GTP inhibition; type: biochemical
Chain of IMPDH1(595)-WT (P20839 1-558 isoform P20839-3 limits assumed): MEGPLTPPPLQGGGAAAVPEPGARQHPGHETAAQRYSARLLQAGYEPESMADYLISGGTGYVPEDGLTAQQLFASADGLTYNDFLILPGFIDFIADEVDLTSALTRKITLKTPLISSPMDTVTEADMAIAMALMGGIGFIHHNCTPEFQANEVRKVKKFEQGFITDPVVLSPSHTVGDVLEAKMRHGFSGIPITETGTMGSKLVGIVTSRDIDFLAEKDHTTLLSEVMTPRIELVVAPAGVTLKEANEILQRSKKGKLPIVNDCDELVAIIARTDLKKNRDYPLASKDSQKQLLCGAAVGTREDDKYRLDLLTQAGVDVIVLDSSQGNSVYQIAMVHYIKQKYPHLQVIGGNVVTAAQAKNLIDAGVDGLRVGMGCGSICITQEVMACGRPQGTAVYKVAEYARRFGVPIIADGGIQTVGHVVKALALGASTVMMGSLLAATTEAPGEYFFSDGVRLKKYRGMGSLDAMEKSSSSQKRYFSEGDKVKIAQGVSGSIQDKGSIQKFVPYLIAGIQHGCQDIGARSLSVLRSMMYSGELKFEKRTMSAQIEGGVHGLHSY
Summary of the method: as §2

[5] = biological target: IMPDH1(546)-Y12A-S477D (Homo sapiens, UniProt P20839, S477D/Y12A); assay: IMPDH1 activity assay, GTP inhibition; type: biochemical
Chain of IMPDH1(546)-Y12A-S477D (P20839 1-509 Y12A/S477D): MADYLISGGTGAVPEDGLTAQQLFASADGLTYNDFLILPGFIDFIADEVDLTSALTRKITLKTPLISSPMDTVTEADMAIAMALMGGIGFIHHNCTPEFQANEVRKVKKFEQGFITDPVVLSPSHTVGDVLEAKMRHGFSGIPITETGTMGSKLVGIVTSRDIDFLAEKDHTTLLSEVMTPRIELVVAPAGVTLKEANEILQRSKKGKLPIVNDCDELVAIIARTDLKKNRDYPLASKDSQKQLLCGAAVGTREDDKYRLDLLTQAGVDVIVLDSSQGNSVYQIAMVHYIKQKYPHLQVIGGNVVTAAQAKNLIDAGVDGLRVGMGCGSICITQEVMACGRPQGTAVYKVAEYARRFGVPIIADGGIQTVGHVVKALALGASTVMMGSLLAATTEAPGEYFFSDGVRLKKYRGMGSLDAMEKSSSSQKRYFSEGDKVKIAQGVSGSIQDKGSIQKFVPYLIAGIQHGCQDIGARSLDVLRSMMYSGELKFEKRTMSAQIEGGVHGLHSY
Summary of the method: as §1

[6] = biological target: IMPDH1(595)-Y12A-S477D (Homo sapiens, UniProt P20839, S477D/Y12A); assay: IMPDH1 activity assay, GTP inhibition; type: biochemical
Chain of IMPDH1(595)-Y12A-S477D (P20839 1-509 Y12A/S477D): as above
Summary of the method: as §1

[7] = biological target: IMPDH1(546)-WT (Homo sapiens, UniProt P20839); assay: IMPDH1 activity assay, GTP inhibition; type: biochemical
Chain of IMPDH1(546)-WT (P20839 1-509 limits assumed): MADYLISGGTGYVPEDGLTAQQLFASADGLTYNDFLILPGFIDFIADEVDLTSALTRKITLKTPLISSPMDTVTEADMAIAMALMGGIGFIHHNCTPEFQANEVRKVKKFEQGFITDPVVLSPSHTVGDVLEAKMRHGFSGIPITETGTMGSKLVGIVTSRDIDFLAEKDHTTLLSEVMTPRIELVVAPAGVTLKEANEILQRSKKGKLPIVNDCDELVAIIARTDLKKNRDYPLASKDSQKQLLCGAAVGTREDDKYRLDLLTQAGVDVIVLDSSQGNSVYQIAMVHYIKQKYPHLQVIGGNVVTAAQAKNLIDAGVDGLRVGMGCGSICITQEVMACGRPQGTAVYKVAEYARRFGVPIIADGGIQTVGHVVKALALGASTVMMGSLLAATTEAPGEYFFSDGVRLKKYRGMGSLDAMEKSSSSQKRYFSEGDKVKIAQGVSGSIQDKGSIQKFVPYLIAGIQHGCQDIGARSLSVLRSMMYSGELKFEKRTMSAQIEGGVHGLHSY
Summary of the method: as §2

[8] = biological target: IMPDH1(546)-S477D (Homo sapiens, UniProt P20839, S477D); assay: IMPDH1 activity assay, GTP inhibition; type: biochemical
Chain of IMPDH1(546)-S477D (P20839 1-509 S477D): as the sequence (P20839 1-509 S477D) above
Summary of the method: as §2

[9] = tested on: HeLa cells; assay: Ribavirin-induced IMPDH filament assembly in cells, immunofluorescence; type: cell-based, human; conditions: 1 mM ribavirin for 2 h
Summary of the method: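 HeLa (ATCC CCL-2) in DMEM/10% FBS, 37°C, 5% CO2. Seeded 4×10^4 cells/well on chambered glass slides and transfected next day with 328 ng plasmid (TransIT-HeLaMONSTER). After 48 h, fixed in 4% paraformaldehyde and Triton-permeabilised. Stained with anti-IMPDH2 (endogenous plus transfected), anti-FLAG and DAPI. Imaged by widefield 40×. Two biological replicates, ≥100 cells counted per condition.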

[10] = Hill coefficient of GTP inhibition curve

Chain of IMPDH1(546)-Y12A (P20839 1-509 Y12A): as the sequence (P20839 1-509 Y12A) above

IC50 [1] [µM] | Hill best-fit [1, 10] | IC50 [2] [µM] | Hill best-fit [2, 10] | IC50 [3] [µM] | Hill best-fit [3, 10] | IC50 [4] [mM] | Hill best-fit [4, 10] | IC50 [5] [µM] | Hill best-fit [5, 10] | IC50 [6] [µM] | Hill best-fit [6, 10] | IC50 [7] [µM] | Hill best-fit [7, 10] | IC50 [8] [µM] | Hill best-fit [8, 10] | SMILES | Percentage of transfected cells containing filaments ([9]; cells transfected with FLAG-tagged IMPDH1(546)-S477A) [%] | Percentage of transfected cells containing filaments ([9]; cells transfected with FLAG-tagged IMPDH1(546)-S477D) [%] | Percentage of transfected cells containing filaments ([9]; cells transfected with FLAG-tagged IMPDH1(595)-S477D) [%]
538 | 4.0 | 603 | 3.7 | 473 | 4.5 | 1.15 | 2.3 | 458 | 4.2 | 464 | 4.1 | 757 | 4.6 | 486 | 3.7 | Nc1nc2c(ncn2[C@@H]2O[C@H](COP(=O)(O)OP(=O)(O)OP(=O)(O)O)[C@@H](O)[C@H]2O)c(=O)[nH]1 [GTP, guanosine triphosphate] | – | – | –
– | – | – | – | – | – | – | – | – | – | – | – | – | – | – | – | NC(=O)c1ncn([C@@H]2O[C@H](CO)[C@@H](O)[C@H]2O)n1 [ribavirin] | 100 | 2 | 2
